Tests used:
[1] = test system: MDA-MB-231; test: Antiproliferative activity against human MDA-MB-231 cells after 24 hrs by MTT assay; assay type: functional, cell-based; details: MDA-MB-231, 24 h
Method in brief: (§1)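 MCF-7 (ER+ve) and MDA-MB-231 (ER-ve) breast cancer cells were exposed to compound or vehicle. Viability was read by MTT and expressed as % cell death versus vehicle, with 4-hydroxytamoxifen as positive control. IC50 came from three independent experiments, each in triplicate.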

[2] = test system: MCF7; test: Antiproliferative activity against human MCF7 cells after 24 hrs by MTT assay; assay type: functional, cell-based; details: MCF7, 24 h; method in brief: as §1
[3] = test system: MCF7; test: Antiproliferative activity against human MCF7 cells after 72 hrs by MTT assay; assay type: functional, cell-based; details: MCF7, 72 h; method in brief: as §1
[4] = test system: MDA-MB-231; test: Antiproliferative activity against human MDA-MB-231 cells after 48 hrs by MTT assay; assay type: functional, cell-based; details: MDA-MB-231, 48 h; method in brief: as §1
[5] = test system: MCF7; test: Antiproliferative activity against human MCF7 cells after 48 hrs by MTT assay; assay type: functional, cell-based; details: MCF7, 48 h; method in brief: as §1
[6] = test system: MDA-MB-231; test: Antiproliferative activity against human MDA-MB-231 cells after 72 hrs by MTT assay; assay type: functional, cell-based; details: MDA-MB-231, 72 h; method in brief: as §1
[7] = Safety index, ratio of IC50 for HEK293 cells to IC50 for human MCF7 cells; assay type: toxicity, cell-based; details: HEK293 cells versus MCF7 cells, read-out: Ratio IC50
Method in brief: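 Cell death was assessed by MTT assay after 72 h exposure. The ratio was calculated as the HEK-293 IC50 divided by the MCF-7 EC50.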

[8] = test system: HEK293; test: Cytotoxicity against HEK293 cells after 24 hrs by MTT assay; assay type: cell-based; details: Homo sapiens, HEK293, 72 h; in the assay text read “after 72 hrs” for “after 24 hrs”

Structure (SMILES)	IC50 [1] [µM]	IC50 [2] [µM]	other results
CCC(=C(c1ccc(O)cc1)c1ccc(OCCN(C)C)cc1)c1ccccc1	10.4	7.2	
COc1cccc2c1OC[C@H](Cc1ccc(OCCN3CCOCC3)cc1)N(S(=O)(=O)c1ccc(C)cc1)C2	> 20	> 20	
COc1ccc(C[C@H]2COc3ccccc3CN2)cc1	> 20	> 20	
COc1cccc2c1OC[C@H](Cc1ccc(OCCN3CCCC3)cc1)N(S(=O)(=O)c1ccc(C)cc1)C2	> 20	> 20	
COc1cccc2c1OC[C@H](Cc1ccc(OCCN(C)C)cc1)N(S(=O)(=O)c1ccc(C)cc1)C2	> 20	> 20	
COc1ccc2c(c1)CN(S(=O)(=O)c1ccc(C)cc1)[C@@H](Cc1c[nH]c3ccccc13)CO2	> 20	> 20	
COc1ccc(C[C@H]2COc3ccccc3CN2C(=O)OC(C)(C)C)cc1	> 20	> 20	
COc1cccc2c1OC[C@H](Cc1ccc(OCCN3CCCCCC3)cc1)N(S(=O)(=O)c1ccc(C)cc1)C2	> 20	> 20	
COc1ccc(C[C@H]2COc3ccccc3CN2Cc2ccc(OCCN3CCCCCC3)cc2)cc1	> 20	> 20	
COc1ccc2c(c1)CN(S(=O)(=O)c1ccc(C)cc1)[C@@H](CC(C)C)CO2	> 20	> 20	
Cc1ccc(S(=O)(=O)N2Cc3ccccc3OCC2Cc2ccc(O)cc2)cc1 (stereo not drawn)			IC50 [3]: 10 µM; selectivity ratio [7]: 3; IC50 [8]: 30 µM
COc1ccc2c(c1)OC[C@H](Cc1ccc(O)cc1)N(S(=O)(=O)c1ccc(C)cc1)C2	> 20	> 20	

More lines, main results first:

IC50 [1] [µM]	IC50 [2] [µM]	Structure (SMILES)	other results
> 20	> 20	COc1ccc(C[C@H]2COc3ccccc3CN2Cc2ccc(OCCN(C)C)cc2)cc1	
10.2	9.62	Cc1ccc(S(=O)(=O)N2Cc3ccccc3OC[C@@H]2Cc2ccc(OCCN3CCCCC3)cc2)cc1	IC50 [3]: 3.23 µM; IC50 [4]: 5.12 µM; IC50 [5]: 4.31 µM; IC50 [6]: 4.2 µM
> 20	> 20	CCN(CC)CCOc1ccc(C[C@H]2COc3c(cccc3OC)CN2S(=O)(=O)c2ccc(C)cc2)cc1	
> 20	> 20	COc1ccc(C[C@H]2COc3ccccc3CN2Cc2ccc(OCCN3CCCCC3)cc2)cc1	
13.2	10.3	COc1ccc(C[C@H]2COc3ccccc3CN2Cc2ccc(O)cc2)cc1	
15.7	12.5	COc1ccc(C[C@H]2COc3ccccc3CN2Cc2ccc(OCCN3CCCC3)cc2)cc1	
18.6	14.5	CCN(CC)CCOc1ccc(CN2Cc3ccccc3OC[C@@H]2Cc2ccc(OC)cc2)cc1	
